Source: ChEMBL document CHEMBL5653631, “A Potent and Selective ULK1 Inhibitor Suppresses Autophagy and Sensitizes Cancer Cells to Nutrient Stress” (iScience, 2018)
Blank lines part the entries; values can stand above or below the compound they belong to.

Assays:
[1] = target: Rhodopsin kinase GRK7 (Homo sapiens) (UniProt Q8WTQ7); test: Inhibition of human recombinant GPRK7 at 500 nM related to control ULK1
[2] = target: Activated CDC42 kinase 1 (Homo sapiens) (UniProt Q07912); test: Inhibition of human recombinant ACK at 500 nM in presence of ATP by radiometric assay relative to control
In short: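 Panel of 327 recombinant human kinases in radiometric activity assays, each screened in duplicate at a single inhibitor concentration; percent activity remaining relative to vehicle control, percent inhibition taken as 100 minus activity remaining.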

[3] = target: T1, Testis-specific serine/threonine-protein kinase 3 (Homo sapiens) (UniProt Q96PN8); test: Inhibition of human recombinant TSSK3 at 500 nM in presence of ATP by radiometric assay relative to control
T1 sequence (whole entry): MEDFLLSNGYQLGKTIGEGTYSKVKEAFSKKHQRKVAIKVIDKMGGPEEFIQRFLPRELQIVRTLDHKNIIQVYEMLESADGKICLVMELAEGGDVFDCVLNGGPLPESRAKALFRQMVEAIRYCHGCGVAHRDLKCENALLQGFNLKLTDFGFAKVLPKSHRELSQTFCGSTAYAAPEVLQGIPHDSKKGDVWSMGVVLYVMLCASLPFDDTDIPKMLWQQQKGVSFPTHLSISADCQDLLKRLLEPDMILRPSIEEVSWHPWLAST

[4] = target: T2, Dual specificity protein kinase TTK (Homo sapiens) (UniProt P33981); test: Inhibition of human recombinant TTK at 500 nM in presence of ATP by radiometric assay relative to control
T2 sequence (whole entry): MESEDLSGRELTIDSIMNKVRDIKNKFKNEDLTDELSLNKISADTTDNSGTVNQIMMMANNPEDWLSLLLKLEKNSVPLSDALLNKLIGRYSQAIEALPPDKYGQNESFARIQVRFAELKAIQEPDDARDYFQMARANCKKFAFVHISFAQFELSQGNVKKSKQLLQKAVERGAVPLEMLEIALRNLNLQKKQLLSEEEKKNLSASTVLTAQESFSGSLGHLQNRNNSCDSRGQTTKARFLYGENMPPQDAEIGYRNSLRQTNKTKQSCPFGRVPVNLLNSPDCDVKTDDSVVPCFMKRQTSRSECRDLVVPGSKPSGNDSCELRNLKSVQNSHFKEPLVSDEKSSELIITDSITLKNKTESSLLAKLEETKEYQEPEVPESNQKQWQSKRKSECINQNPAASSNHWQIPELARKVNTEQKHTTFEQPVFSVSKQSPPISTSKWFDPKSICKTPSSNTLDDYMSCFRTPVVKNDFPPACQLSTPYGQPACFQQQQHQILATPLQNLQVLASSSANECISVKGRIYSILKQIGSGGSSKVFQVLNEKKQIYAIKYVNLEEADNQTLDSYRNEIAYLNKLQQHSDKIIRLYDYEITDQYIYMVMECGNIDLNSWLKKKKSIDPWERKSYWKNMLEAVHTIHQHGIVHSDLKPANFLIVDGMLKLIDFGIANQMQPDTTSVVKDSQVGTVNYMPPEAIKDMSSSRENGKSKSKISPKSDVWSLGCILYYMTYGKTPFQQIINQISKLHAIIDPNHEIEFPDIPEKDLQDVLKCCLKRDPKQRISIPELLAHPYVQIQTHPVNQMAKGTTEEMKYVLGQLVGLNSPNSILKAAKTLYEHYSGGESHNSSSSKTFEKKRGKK

[5] = target: T3, Serine/threonine-protein kinase 17B (Homo sapiens) (UniProt O94768); test: Inhibition of human recombinant DRAK2 at 15 nM related to control ULK1
T3 sequence (whole entry): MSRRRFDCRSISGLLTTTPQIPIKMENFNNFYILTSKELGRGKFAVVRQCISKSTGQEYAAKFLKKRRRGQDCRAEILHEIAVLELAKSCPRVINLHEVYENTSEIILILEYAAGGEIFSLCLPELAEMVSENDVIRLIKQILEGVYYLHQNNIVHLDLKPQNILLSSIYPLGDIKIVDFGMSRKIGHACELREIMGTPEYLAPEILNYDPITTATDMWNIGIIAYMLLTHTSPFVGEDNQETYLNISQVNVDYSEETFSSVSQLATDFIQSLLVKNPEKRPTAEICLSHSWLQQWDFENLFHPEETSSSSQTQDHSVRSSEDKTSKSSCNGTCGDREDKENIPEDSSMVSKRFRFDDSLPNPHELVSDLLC

[6] = target: Serine/threonine-protein kinase Chk2 (Homo sapiens) (UniProt O96017); test: Inhibition of human recombinant CHK2 at 15 nM in presence of ATP by radiometric assay relative to control
[7] = target: Wee1-like protein kinase 2 (Homo sapiens) (UniProt P0C1S8); test: Inhibition of human recombinant Wee1B at 15 nM related to control ULK1
[8] = target: T4, Testis-specific serine/threonine-protein kinase 2 (Homo sapiens) (UniProt Q96PF2); test: Inhibition of human recombinant TSSK2 at 40 nM related to control ULK1
T4 sequence (whole entry): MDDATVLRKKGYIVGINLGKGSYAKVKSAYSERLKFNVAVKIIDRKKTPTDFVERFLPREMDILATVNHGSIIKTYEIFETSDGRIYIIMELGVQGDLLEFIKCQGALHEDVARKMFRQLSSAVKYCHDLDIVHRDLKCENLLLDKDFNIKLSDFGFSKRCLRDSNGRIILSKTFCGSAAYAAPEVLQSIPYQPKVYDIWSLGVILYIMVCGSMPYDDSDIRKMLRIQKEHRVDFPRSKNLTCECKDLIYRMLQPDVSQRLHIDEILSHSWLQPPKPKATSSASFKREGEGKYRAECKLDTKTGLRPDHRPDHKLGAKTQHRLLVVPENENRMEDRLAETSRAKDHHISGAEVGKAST

[9] = target: Serine/threonine-protein kinase WNK3 (Homo sapiens) (UniProt Q9BYP7); test: Inhibition of human recombinant Wnk3 at 40 nM in presence of ATP by radiometric assay relative to control
[10] = target: Mitogen-activated protein kinase kinase kinase kinase 1 (Homo sapiens) (UniProt Q92918); test: Inhibition of human recombinant HPK1 at 40 nM related to control ULK1
Sequence of Mitogen-activated protein kinase kinase kinase kinase 1 (Homo sapiens) (Q92918 whole entry, looked up): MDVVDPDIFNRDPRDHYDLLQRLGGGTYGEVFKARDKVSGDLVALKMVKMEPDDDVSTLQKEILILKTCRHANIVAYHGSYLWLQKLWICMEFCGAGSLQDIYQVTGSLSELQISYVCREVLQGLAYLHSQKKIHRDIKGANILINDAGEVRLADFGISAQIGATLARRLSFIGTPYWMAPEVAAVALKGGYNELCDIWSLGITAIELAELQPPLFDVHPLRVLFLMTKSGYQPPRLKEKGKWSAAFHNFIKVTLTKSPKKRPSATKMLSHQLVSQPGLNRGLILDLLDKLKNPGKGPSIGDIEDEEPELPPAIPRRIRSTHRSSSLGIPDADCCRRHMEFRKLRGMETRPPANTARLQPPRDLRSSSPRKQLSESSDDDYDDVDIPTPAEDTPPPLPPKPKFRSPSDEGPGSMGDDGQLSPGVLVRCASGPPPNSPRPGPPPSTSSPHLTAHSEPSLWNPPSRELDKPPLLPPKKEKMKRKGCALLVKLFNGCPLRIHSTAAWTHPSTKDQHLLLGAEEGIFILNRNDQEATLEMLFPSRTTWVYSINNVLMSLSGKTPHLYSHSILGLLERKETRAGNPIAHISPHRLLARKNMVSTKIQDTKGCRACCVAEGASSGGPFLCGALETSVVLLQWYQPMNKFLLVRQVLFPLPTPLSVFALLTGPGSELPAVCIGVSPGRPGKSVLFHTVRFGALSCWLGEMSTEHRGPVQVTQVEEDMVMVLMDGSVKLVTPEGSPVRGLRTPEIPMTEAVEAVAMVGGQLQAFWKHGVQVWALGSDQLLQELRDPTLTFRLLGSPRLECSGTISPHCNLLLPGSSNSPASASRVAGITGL

Sequence of Activated CDC42 kinase 1 (Homo sapiens) (Q07912 whole entry, looked up): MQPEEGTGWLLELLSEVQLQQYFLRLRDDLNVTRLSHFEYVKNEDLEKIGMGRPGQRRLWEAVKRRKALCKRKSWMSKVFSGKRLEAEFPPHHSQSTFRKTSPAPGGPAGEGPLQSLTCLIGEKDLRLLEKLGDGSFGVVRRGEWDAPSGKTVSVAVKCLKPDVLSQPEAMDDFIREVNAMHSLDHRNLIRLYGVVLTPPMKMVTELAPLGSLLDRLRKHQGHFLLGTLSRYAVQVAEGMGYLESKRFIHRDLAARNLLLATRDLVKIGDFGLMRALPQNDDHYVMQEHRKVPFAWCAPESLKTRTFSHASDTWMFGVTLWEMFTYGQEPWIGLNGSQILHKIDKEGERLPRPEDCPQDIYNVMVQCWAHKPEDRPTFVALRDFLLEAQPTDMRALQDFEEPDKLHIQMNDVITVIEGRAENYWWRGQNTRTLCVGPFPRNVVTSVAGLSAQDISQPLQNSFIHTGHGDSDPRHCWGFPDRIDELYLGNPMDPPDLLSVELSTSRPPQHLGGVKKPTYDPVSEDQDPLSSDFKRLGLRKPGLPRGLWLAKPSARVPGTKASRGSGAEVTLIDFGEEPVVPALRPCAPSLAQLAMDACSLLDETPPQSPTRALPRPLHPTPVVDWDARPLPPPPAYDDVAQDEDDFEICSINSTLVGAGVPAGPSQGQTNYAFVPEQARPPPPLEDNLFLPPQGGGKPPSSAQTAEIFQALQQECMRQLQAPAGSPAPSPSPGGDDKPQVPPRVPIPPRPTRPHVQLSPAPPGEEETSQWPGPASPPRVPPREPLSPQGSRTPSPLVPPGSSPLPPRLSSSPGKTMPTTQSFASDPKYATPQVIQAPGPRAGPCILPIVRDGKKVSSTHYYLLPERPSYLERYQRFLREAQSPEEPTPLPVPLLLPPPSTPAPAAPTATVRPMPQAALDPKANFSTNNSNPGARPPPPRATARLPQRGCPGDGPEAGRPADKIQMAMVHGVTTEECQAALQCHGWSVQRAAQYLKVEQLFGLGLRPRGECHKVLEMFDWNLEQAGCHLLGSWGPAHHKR
Sequence of Rhodopsin kinase GRK7 (Homo sapiens) (Q8WTQ7 whole entry, looked up): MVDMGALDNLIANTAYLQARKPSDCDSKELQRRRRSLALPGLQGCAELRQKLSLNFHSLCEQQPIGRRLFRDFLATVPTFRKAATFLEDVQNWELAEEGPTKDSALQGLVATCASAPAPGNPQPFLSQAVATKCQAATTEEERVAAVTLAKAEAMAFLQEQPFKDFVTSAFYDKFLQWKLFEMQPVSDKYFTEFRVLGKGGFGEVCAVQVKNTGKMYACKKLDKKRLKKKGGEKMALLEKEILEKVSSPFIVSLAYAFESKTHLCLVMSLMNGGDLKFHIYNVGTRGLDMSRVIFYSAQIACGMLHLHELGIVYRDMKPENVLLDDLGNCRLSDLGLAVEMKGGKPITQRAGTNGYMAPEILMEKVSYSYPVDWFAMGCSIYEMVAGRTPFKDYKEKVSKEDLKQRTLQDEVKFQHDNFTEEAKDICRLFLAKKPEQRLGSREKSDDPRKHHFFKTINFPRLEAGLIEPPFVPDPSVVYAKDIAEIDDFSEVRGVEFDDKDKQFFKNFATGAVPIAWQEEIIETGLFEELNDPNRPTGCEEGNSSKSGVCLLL
Sequence of Serine/threonine-protein kinase WNK3 (Homo sapiens) (Q9BYP7 whole entry): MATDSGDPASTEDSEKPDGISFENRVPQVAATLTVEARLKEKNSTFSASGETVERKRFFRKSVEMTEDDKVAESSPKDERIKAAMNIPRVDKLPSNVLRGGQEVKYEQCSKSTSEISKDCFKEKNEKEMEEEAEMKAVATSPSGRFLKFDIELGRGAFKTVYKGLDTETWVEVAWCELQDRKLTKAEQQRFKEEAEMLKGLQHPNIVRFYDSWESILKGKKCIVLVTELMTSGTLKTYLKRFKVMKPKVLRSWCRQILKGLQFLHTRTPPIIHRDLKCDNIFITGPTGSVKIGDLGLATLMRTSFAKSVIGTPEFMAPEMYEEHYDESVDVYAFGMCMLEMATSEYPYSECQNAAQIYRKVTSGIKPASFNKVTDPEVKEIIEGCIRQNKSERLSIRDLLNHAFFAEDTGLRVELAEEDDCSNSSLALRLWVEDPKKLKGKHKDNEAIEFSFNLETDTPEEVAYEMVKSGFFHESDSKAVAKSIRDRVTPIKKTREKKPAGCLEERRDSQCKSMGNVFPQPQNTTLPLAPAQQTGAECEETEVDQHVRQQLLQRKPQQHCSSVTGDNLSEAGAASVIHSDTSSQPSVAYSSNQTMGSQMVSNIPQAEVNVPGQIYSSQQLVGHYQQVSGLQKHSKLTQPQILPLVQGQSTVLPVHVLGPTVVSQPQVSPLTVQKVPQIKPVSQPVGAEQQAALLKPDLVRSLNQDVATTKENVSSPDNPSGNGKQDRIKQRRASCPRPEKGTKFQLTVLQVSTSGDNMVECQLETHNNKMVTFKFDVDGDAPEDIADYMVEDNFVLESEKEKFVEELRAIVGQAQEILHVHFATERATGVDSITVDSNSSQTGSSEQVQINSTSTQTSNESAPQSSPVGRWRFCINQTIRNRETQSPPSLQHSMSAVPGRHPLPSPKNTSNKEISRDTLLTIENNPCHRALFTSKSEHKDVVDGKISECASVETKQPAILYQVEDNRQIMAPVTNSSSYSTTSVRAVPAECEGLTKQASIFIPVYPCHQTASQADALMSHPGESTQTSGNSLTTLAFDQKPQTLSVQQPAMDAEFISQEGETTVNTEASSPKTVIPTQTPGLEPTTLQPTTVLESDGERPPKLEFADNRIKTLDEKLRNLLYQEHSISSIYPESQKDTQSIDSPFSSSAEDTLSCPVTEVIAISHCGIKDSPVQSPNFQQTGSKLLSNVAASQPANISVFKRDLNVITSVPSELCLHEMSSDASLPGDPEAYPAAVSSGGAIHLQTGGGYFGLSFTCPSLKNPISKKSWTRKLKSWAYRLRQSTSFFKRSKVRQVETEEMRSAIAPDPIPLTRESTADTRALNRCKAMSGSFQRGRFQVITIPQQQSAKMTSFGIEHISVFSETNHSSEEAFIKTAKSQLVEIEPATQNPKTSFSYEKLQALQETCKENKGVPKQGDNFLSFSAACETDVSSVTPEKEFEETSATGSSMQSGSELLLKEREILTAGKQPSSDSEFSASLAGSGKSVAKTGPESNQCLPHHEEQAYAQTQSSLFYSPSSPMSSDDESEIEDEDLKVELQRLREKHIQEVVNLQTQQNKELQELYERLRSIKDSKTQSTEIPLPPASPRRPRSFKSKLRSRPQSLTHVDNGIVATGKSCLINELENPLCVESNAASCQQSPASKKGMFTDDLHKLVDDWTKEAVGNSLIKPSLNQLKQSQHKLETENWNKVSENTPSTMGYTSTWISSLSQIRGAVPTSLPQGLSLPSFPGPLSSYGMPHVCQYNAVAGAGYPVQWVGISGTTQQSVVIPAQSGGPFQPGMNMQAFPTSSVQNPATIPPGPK
Sequence of Serine/threonine-protein kinase Chk2 (Homo sapiens) (O96017 whole entry): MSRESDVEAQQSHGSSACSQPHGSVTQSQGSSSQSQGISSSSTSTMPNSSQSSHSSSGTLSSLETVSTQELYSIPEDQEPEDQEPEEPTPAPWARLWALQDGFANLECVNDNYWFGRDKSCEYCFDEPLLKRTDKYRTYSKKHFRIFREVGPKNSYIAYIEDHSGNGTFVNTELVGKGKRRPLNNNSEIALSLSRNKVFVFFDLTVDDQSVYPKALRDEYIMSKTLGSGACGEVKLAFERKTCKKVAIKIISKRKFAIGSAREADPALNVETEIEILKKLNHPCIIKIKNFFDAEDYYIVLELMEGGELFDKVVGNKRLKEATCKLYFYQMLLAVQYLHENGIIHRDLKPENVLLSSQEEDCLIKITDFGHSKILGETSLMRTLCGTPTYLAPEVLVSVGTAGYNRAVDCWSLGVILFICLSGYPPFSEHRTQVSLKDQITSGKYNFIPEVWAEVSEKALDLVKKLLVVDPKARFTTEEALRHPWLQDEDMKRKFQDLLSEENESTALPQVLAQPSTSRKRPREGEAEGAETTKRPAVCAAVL

fold change (FC) [1]: 0.14
inhibition [2]: 31%
inhibition [3]: 0%
inhibition [4]: 11%
Compound: CNC(=O)c1ccccc1Oc1nc(Nc2cc(OC)c(OC)c(OC)c2)ncc1Br

fold change (FC) [5]: 0.78
inhibition [6]: 0%
fold change (FC) [7]: 0.13
Compound: CC(C)[C@H](NC(=O)c1cc(-c2cnn3cc(-c4ccc(OCCN5CCCCC5)cc4)cnc23)cs1)C(F)(F)F

fold change (FC) [8]: 0
inhibition [9]: 3%
fold change (FC) [10]: 0
Compound: O=C(N[C@@H](C1CC1)C(F)(F)F)c1cc(-c2cnn3cc(-c4ccc(F)cc4)cnc23)cs1
